Measurements: ChEMBL document CHEMBL5316271, “Microtubule-Stabilizing 1,2,4-Triazolo[1,5-a]pyrimidines as Candidate Therapeutics for Neurodegenerative Disease: Matched Molecular Pair Analyses and Computational Studies Reveal New Structure-Activity Insights” (J Med Chem, 2023)
Each block holds one molecule with its values, some of them ahead of it. Activity calls are given as the source filed them. No cut-off for these calls is given here.

Tests used:
Primary cortical neuron [1] = experiment: Induction of microtubule stabilization in mouse Primary cortical neuron cells assessed as prevention of okadaic acid induced microtubule collapse by measuring cellular acetylated alpha-tubulin level at 10 uM incubated for 8 hrs by ELISA; format: cell-based
Procedure, shortened: (§1)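 Embryonic dissociated cortical neurons (mouse or rat) plated 3 × 10^5/well on poly-D-lysine, grown 10 days, then treated 8 h with 15 nM okadaic acid plus compound or vehicle (0.25% DMSO). Homogenate AcTub measured by ELISA; one-way ANOVA versus vehicle without okadaic acid.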

Mus musculus = experiment: Binding affinity to microtubule in CD-1 mouse brain assessed as increase in de-tyrosinated alpha-tubulin level at 1 mg/kg, ip qd for 2 days […]; format: organism-based; conditions: time 2.0 day
Procedure, shortened: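 CD-1 mice (n = 4 per group) got two i.p. doses 1 mg/kg, about 24 h apart, from DMSO stock diluted into 30% Kolliphor EL in PBS pH 7.4; vehicle controls. Cortex and hippocampus taken 4 h after second dose, homogenized in RIPA with protease inhibitors, PMSF, 3 μM trichostatin A; equal protein western blot for Glu-tubulin, α-tubulin, GAPDH; infrared imaging; GluTub/α-Tub ratio versus vehicle.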

Tubulin (Homo sapiens) [2] = biological target: T1, Tubulin (Homo sapiens) (UniProt P68371+Q9H4B7+P0DPH7+P68366+Q13509+Q71U36+P04350+Q3ZCM7+P07437+P68363+Q9BQE3+Q6PEY2+Q13885+Q9BVA1+Q9BUF5); experiment: Induction of microtubule stabilization in human HEK293-A cells assessed as fold change in cellular acetylated alpha-tubulin level at 10 uM incubated for 4 hrs by ELISA relative to cevipabulin; format: cell-based
Procedure, shortened: (§2)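 QBI293 cells (2 × 10^5/well) treated 4 h with compound or DMSO vehicle; AcTub in whole-cell extracts measured by ELISA with BCA protein normalization. Fold-change in AcTub relative to DMSO then expressed against change produced by positive-control reference compound at 100 nM run alongside, to correct day-to-day responsiveness.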

Primary cortical neuron [3] = experiment: Induction of microtubule stabilization in rat Primary cortical neuron cells assessed as prevention of okadaic acid induced microtubule collapse by measuring cellular acetylated alpha-tubulin level at 1 uM incubated for 8 hrs by ELISA; format: cell-based; procedure, shortened: as §1
Tubulin (Homo sapiens) [4] = biological target: T1, Tubulin (Homo sapiens); experiment: Induction of microtubule stabilization in human HEK293-A cells assessed as fold change in total alpha-tubulin level reduction at 1 uM incubated for 4 hrs by ELISA relative to control; format: cell-based
Procedure, shortened: (§3)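 QBI293 cells (2 × 10^5/well) plated overnight, then fresh medium with compound (from 4–20 mM DMSO stocks) or vehicle (0.25–0.3% DMSO) for 4 h. Whole-cell extracts normalized by BCA protein; AcTub and total α-tubulin quantified by ELISA, as fold-change versus DMSO cells; one-way ANOVA.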

Tubulin (Homo sapiens) [5] = biological target: T1, Tubulin (Homo sapiens); experiment: Induction of microtubule stabilization in human HEK293-A cells assessed as fold change as increase in cellular acetylated alpha-tubulin level at 1 uM incubated for 4 hrs by ELISA relative to control; format: cell-based; procedure, shortened: as §3
Tubulin (Homo sapiens) [6] = biological target: T1, Tubulin (Homo sapiens); experiment: Induction of microtubule stabilization in human HEK293-A cells assessed as fold change in cellular acetylated alpha-tubulin level at 1 uM incubated for 4 hrs by ELISA relative to cevipabulin; format: cell-based; procedure, shortened: as §2
Tubulin (Homo sapiens) [7] = biological target: T1, Tubulin (Homo sapiens); experiment: Induction of microtubule stabilization in human HEK293-A cells assessed as fold change in total alpha-tubulin level reduction at 10 uM incubated for 4 hrs by ELISA relative to control; format: cell-based; procedure, shortened: as §3
Tubulin (Homo sapiens) [8] = biological target: T1, Tubulin (Homo sapiens); experiment: Induction of microtubule stabilization in human HEK293-A cells assessed as fold change as increase in cellular acetylated alpha-tubulin level at 10 uM incubated for 4 hrs by ELISA relative to control; format: cell-based; procedure, shortened: as §3

Structure (SMILES): CC(C)[C@@H](C)Nc1c(-c2c(F)cc(C#CCCO)cc2F)c(Cl)nc2ncnn12
Activity (Primary cortical neuron [1]): Active

Structure (SMILES): C[C@@H](Nc1c(-c2c(F)cc(C#N)cc2F)c(Cl)nc2ncnn12)C(C)(C)C
Activity (Mus musculus): Active

Structure (SMILES): C[C@@H](Nc1c(-c2c(F)cc(OCCCN(C)C)cc2F)c(Cl)nc2ncnn12)C(C)(C)C
Activity (Primary cortical neuron [1]): Active

Structure (SMILES): C[C@@H](Nc1c(-c2c(F)cc(C#CCCO)cc2F)c(Cl)nc2ncnn12)C(C)(C)C
Activity (Primary cortical neuron [1]): Active
Activity (Mus musculus): Active

fold change (FC) (Tubulin (Homo sapiens) [2]): 0.33
Structure (SMILES): C[C@@H](Nc1c(-c2c(F)cc(F)cc2F)c(Cl)nc2ncnn12)C1(C)N=N1

Structure (SMILES): CC(C)[C@@H](C)Nc1c(-c2c(F)cc(C#CCCCO)cc2F)c(Cl)nc2ncnn12
Activity (Primary cortical neuron [1]): Active

Structure (SMILES): C[C@@H](Nc1c(-c2c(F)cc(OCCCO)cc2F)c(Cl)nc2ncnn12)C(C)(C)C
Activity (Primary cortical neuron [1]): inactive

Structure (SMILES): C[C@@H](Nc1c(-c2c(F)cc(C#CCCN(C)C)cc2F)c(Cl)nc2ncnn12)C(C)(C)C
Activity (Primary cortical neuron [1]): Active
Activity (Mus musculus): Active

Structure (SMILES): CC(C)[C@@H](Nc1c(-c2c(F)cc(F)cc2F)c(Cl)nc2ncnn12)C(F)(F)F
Activity (Primary cortical neuron [3]): inactive

Structure (SMILES): CC(C)[C@@H](C)Nc1c(-c2c(F)cc(F)cc2F)c(Cl)nc2ncnn12
Activity (Primary cortical neuron [3]): Active
Activity (Primary cortical neuron [1]): Active

Structure (SMILES): CC(C)[C@H](Nc1c(-c2c(F)cc(F)cc2F)c(Cl)nc2ncnn12)C(F)(F)F
Activity (Primary cortical neuron [3]): inactive

fold change (FC) (Tubulin (Homo sapiens) [4]): 1.11
Structure (SMILES): C[C@@H](Nc1c(-c2c(F)cc(F)cc2F)c(Cl)nc2ncnn12)C1CC1

Structure (SMILES): C[C@@H](Nc1c(-c2c(F)cc(C#CCCCO)cc2F)c(Cl)nc2ncnn12)C(C)(C)C
Activity (Primary cortical neuron [1]): Active

fold change (FC) (Tubulin (Homo sapiens) [5]): 3.65
fold change (FC) (Tubulin (Homo sapiens) [6]): 0.54
fold change (FC) (Tubulin (Homo sapiens) [7]): 1.38
fold change (FC) (Tubulin (Homo sapiens) [8]): 7.43
fold change (FC) (Tubulin (Homo sapiens) [4]): 1.12
fold change (FC) (Tubulin (Homo sapiens) [2]): 1.11
Structure (SMILES): CO[C@H]1C[C@H]2CC[C@@H](C1)N2c1c(-c2ccc(F)cc2F)c(Cl)nc2ncnn12
